Assay results of several laboratories.
FGFR2: Fibroblast growth factor receptor 2 (FGFR2, Homo sapiens, UniProt P21802)
FGFR2 N549H: Fibroblast growth factor receptor 2 (FGFR2, Homo sapiens, UniProt P21802, N549H)

| Structure (SMILES) | target | observed | action | technique | concentration | inhibition [%] |
| --- | --- | --- | --- | --- | --- | --- |
| COc1cc2ncnc(Nc3ccc(Oc4ccccc4)cc3C)c2cc1OC | FGFR2 | enzyme activity | inhibitor |  | 1 µM | 8 |
| C=CC(=O)Nc1cc(Nc2nccc(Nc3cc(Cl)c(F)cc3C(C)(C)O)n2)c(OC)cc1N1CC[C@@H](N(C)C)C1 | FGFR2 | enzyme activity | inhibitor |  | 1 µM | 10 |
| CN(C)C1CCN(CC#Cc2nn(C3CCCC3)c3nc(NCc4ccccc4)ncc23)C1 (stereo not drawn) | FGFR2 | enzyme activity | inhibitor | FRET | 10 µM | 46 |
| CNC(=O)c1cc(Oc2ccc(NC(=O)Nc3ccc(Cl)c(C(F)(F)F)c3)cc2)ccn1 | FGFR2 N549H | cell-free assay |  |  | 10 µM | 100 |
| CNc1cccc2cc(C(=O)Nc3ccc(C(=O)O)cc3)c(=O)[nH]c12 | FGFR2 N549H | enzyme activity | inhibitor |  | 10 µM | 2.8 |
| O=C(CSc1nc2nccnc2c(=O)n1CCc1ccccc1)Nc1nccs1 | FGFR2 | enzyme activity | inhibitor |  | 10 µM | 3 |
| CSc1nc(C)c(-c2ccnc(Nc3ccc(N4CCOCC4)cc3)c2)[nH]1 | FGFR2 | cell-free assay | inhibitor |  | 10 µM | 44.9 |
| COc1cc2ncnc(Nc3ccc(Oc4ccccc4)c(C)c3C)c2cc1OC | FGFR2 | enzyme activity | inhibitor |  | 1 µM | 3 |
| Cc1ccc(Nc2nccc(N(C)c3ccc4c(C)n(C)nc4c3)n2)cc1S(N)(=O)=O | FGFR2 N549H | cell-free assay |  |  | 10 µM | 96 |
| COc1cc2nccc(Oc3ccc(NC(=O)c4c5n(n(-c6ccc(F)cc6)c4=O)CCCC5)cc3)c2cc1OC | FGFR2 | enzyme activity | inhibitor |  | 0.1 µM | 0 |
| CCN(CC)CCNC(=O)c1c(C)[nH]c(/C=C2\C(=O)Nc3ccc(F)cc32)c1C | FGFR2 N549H | cell-free assay |  |  | 10 µM | 95 |
| CC/C(=N\NC(=O)NCc1cccc(O)c1)c1ccc(O)c(C)c1O | FGFR2 | enzyme activity | inhibitor |  | 0.1 µM | 7.7 |
| CCCS(=O)(=O)Nc1ccc(F)c(C(=O)c2c[nH]c3ncc(-c4ccc(Cl)cc4)cc23)c1F | FGFR2 | enzyme activity | inhibitor |  | 1 µM | < 10 |
| CS(=O)(=O)Nc1cccc(-c2csc(NC(=O)CSc3nc4nccnc4c(=O)n3CCc3ccccc3)n2)c1 | FGFR2 | enzyme activity | inhibitor |  | 10 µM | -2 |
| CNC(=O)c1cc2c(Oc3ccc(NC(=O)C4(C(=O)Nc5ccc(F)cc5)CC4)cc3)ccnc2cc1OC | FGFR2 N549H | enzyme activity | inhibitor | radiometric | 1 µM | 95 |
